Screening results: PubChem BioAssay, several laboratories
In the library only some 2.3% were active in any assay of this set; here they are far more common.
PPC-1+TRAIL kill – kills PPC-1 cancer cells in the presence of TRAIL. PPC-1 cells + TRAIL, ATPLite viability luminescence. hit rate 0.41% among 220,000. AID 1443. cell killing (% activity), % at 4 µM or 5 µM;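 active means cell killing above 50% in the first pass at 4 µM, then a duplicate retest at 5 µM averaging 50% or more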;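 further: plate controls were cells with TRAIL plus DMSO for no effect and medium-only wells lacking cells for full effect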
C8 TRAIL sens – caspase-8 TRAIL sensitization | hit rate 1% among 360,000 | inhibition (viability loss, TRAIL sensitization), % at 10 µM | AID 624354 | NB7+C8 cells + TRAIL, ATPlite viability luminescence;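 active means compounds causing at least 50% loss of cell viability in the single-dose screen, relative to plate controls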
HSP90 inh – blocks HSP90-mediated luciferase refolding in reticulocyte lysate; inhibition, % at 5.6 µM; Rabbit reticulocyte lysate, luciferase refolding luminescence, 3 h; hit rate 0.91% among 290,000;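 active means inhibition above the screen-wide mean plus 3 SD, computed separately per campaign, cut at about 16% in these data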;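 further: 0% = DMSO wells and 100% = 60 µM geldanamycin wells; inhibitors lower the luminescence because luciferase stays unfolded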
STAT3 activator – activators of IL-6 induced STAT3 signaling | U3A cells, IL-6 STAT3-luciferase reporter, luminescence; 100% = signal with IL-6 EC80 alone | activation (% of control), % at 5.6 µM | hit rate 0.91% among 190,000 | AID 871;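 active means activation above the screen-wide mean of compound activation plus 3 SD, cut at about 130% in these data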;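 further: 0% = background luminescence of wells with medium and substrate only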
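Test system: STAT3-luciferase reporter U3A cells; Detection: reporter luminescence signal; Times: 1 h compound pre-exposure, 6 h IL-6 stimulation, 37 °C; Benchmarks: IL-6-only high control; Also added: IL-6 stimulus at 33 ng/mL final.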
STAT1 blocker – reduces IFN-gamma driven STAT1 reporter signal | NIH 3T3 STAT1-luciferase reporter, luminescence | inhibition, % at 5.5 µM | hit rate 0.35% among 200,000;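 active means inhibition above a set limit, the mean inhibition across all tested compounds plus 3 SD, cut at about 34% in these data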;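 further: 0% = IFN-gamma with DMSO and 100% = IFN-gamma with 300 µM nifuroxazide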
STAT3 inh-1 – inhibitors of IL-6 induced STAT3 signaling; U3A cells, IL-6 STAT3-luciferase reporter, luminescence; host cell line lacks STAT1; hit rate 0.89% among 190,000; inhibition, % at 5.5 µM; AID 862;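 active means inhibition above the mean inhibition across all screened compounds plus 3 SD, cut at about 44% in these data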;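 further: 0% = DMSO only wells and 100% = 100 µM nifuroxazide control wells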
STAT3 inh-2 – STAT3 inhibition, confirmation assay; shares compounds with STAT3 inh-1; U3A cells, IL-6 STAT3 luciferase reporter, luminescence; cell line lacks STAT1; inhibition, % at 5.7 µM; hit rate 45% among 1,200; AID 1265;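 active means inhibition above the hit cutoff computed for the primary STAT3 screen, cut at about 44% in these data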;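 further: 0% = IL-6 plus DMSO and 100% = IL-6 plus nifuroxazide control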
NFkB inh 2 – counter-screen for STAT3 inhibitors: NF-kappaB inhibition | shares compounds with STAT3 inh-1 | HEK293T NF-kB luciferase reporter, TNF-alpha induced | inhibition, % at 5.7 µM | hit rate 36% among 1,200;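 active means inhibition above the mean of solvent-only control wells plus 3 SD, cutoff set per campaign, cut at about 13% in these data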;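 further: 0% = TNF-alpha with DMSO and 100% = TNF-alpha with MG high control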
STAT1 inh 2 – STAT1 inhibition in STAT3 inhibitor counter-screen. shares compounds with STAT3 inh-1. NIH 3T3 STAT1-luciferase reporter, IFN-gamma induced, luminescence. inhibition, % at 5.7 µM. hit rate 27% among 1,200;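 active means inhibition above the mean plus 3 SD of solvent-only control wells, limit set per screening run, cut at about 16% in these data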;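 further: 0% = DMSO with IFN-gamma and 100% = nifuroxazide control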
PPC1 cytotox – kills PPC-1 cells. shares compounds with PPC-1+TRAIL kill. PPC-1 viability, ATPlite luminescence, overnight. cytotoxicity, % at 5 µM. hit rate 50% among 1,200. AID 1447;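 active means reconfirmed compounds whose average cytotoxicity reaches 50% or more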;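 further: 0% = DMSO-treated cells and 100% = wells holding medium but no cells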
HSP90 confirm – HSP90 inhibition, confirmation assay | shares compounds with HSP90 inh | rabbit reticulocyte lysate, luciferase refolding luminescence, 3 h | inhibition, % at 5.9 µM | hit rate 64% among 2,300; in the data active means inhibition above about 18%;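 further: 0% = vehicle wells and 100% = reference inhibitor wells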
luciferase ctr – firefly luciferase inhibition, HSP90 counter-screen; shares compounds with HSP90 inh; hit rate 48% among 2,300; purified native firefly luciferase, luminescence; inhibition, % at 5.9 µM;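 active means inhibition above the mean inhibition of all tested sample wells plus 3 SD, cut at about 10% in these data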;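 further: 0% = DMSO with luciferase and 100% = wells lacking luciferase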
Target sequence (P08659 whole entry, looked up): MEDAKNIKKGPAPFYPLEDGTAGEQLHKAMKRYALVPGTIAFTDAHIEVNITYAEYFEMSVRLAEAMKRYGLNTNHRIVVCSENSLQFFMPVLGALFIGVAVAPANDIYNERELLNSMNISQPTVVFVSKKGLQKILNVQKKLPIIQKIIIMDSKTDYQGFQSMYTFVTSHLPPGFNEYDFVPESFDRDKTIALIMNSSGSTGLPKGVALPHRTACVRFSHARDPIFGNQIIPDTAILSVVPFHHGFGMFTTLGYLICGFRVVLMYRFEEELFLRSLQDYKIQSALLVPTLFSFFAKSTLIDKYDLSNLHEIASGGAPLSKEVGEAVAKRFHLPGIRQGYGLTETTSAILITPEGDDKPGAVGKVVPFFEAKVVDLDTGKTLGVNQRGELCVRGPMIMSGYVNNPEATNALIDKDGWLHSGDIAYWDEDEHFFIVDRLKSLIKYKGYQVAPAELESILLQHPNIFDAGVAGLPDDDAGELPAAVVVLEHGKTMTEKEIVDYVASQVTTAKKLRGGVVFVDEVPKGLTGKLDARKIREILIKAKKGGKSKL
Numbers without * were called inactive; . = not tested or not shown.

SMILES	PPC-1+TRAIL kill	C8 TRAIL sens	HSP90 inh	STAT3 activator	STAT1 blocker	STAT3 inh-1	STAT3 inh-2	NFkB inh 2	STAT1 inh 2	PPC1 cytotox	others
COc1ccc2c(c1)OC[C@H]1[C@H]2N2C(=O)CN(Cc3ccco3)C(=O)[C@@]2(C)[C@H]1c1ccccc1	.	13.6	.	.	.	.	.	.	.	.
CCCc1ccc(-c2ccc(/C=C/C(=O)O)cc2)nc1	56.1*	85.5*	58.6*	19.5	-24.4	96.5*	93.9*	69.3*	-35.4	.	HSP90 confirm=81.7*;luciferase ctr=51.3*
Cc1c(Cl)ccc2c(C(N)=O)cc(-c3ccccn3)nc12	7.9	-10.0	-2.7	110.7	-9.4	0.4	.	.	.	.
Cc1cc(OC(=O)c2ccc(S(=O)(=O)N3CCOCC3)cc2)c([N+](=O)[O-])c(=O)[nH]1	-10.9	-5.0	2.5	102.9	1.4	-1.0	.	.	.	6.0
CC(C)C[C@@H](CN1CCC[C@@H]1CN1C(=O)C(=O)NC[C@@H]1Cc1ccccc1)N1C[C@H](Cc2ccc(O)cc2)N(CCc2ccccc2)C(=O)C1=O	.	-4.5	.	.	.	.	.	.	.	.
Oc1ccc(-c2cn3cc(C(F)(F)F)ccc3n2)cc1	84.6*	89.5*	17.0*	29.5	2.4	83.4*	80.5*	38.9*	18.1*	.	HSP90 confirm=49.1*;luciferase ctr=39.6*
C/C(=N\N1C(=O)c2ccccc2NC1c1ccco1)c1ccccc1O (stereo not given)	46.2	76.0*	3.8	65.4	-17.9	45.5*	16.8	-23.4	-99.1	50.0*
COc1ccc(-n2c(SCC(=O)N3CCCCC3)nnc2-c2cccnc2)cc1	14.4	-4.8	1.7	90.2	-0.8	20.8	.	.	.	-5.0
CC(C)CC(=O)Nc1ccc(-c2cn3ccsc3n2)cc1	71.4*	82.8*	7.8	64.6	-4.3	45.6*	20.4	-20.4	-44.8	71.0*
CC1(C)CC(=O)C2=C(C1)OC(N)=C(C#N)C2c1ccccc1OC(=O)N1CCOCC1 (stereo not given)	6.3	1.8	3.6	105.9	-1.3	-0.2	.	.	.	19.4
CCOC(=O)c1sc(NC(C)=O)cc1C	-20.2	-6.1	1.4	96.3	-1.1	3.6	.	.	.	.
CC(C)(C)c1ccc(-c2noc(CCC(=O)N3CCOCC3)n2)cc1	44.7	64.3*	10.5	60.5	12.3	51.1*	20.5	6.4	-9.9	37.1
Cc1nc2ccc(NC(=O)COc3ccccc3)cc2s1	0.6	17.4	-3.0	80.1	-7.8	28.0	.	.	.	2.4
Cc1cc(C(=O)Cn2nnc3ccccc3c2=O)c(C)n1Cc1cccs1	43.8	58.1*	34.5*	65.7	19.4	46.3*	-1.5	-23.7	-97.7	.	HSP90 confirm=52.7*;luciferase ctr=45.0*
Cc1[nH]n(-c2ccccc2)c(=O)c1C(C[N+](=O)[O-])c1ccc(Br)cc1 (stereo not given)	5.5	3.8	10.2	99.7	7.2	7.8	.	.	.	-0.1
CCN(CC)c1ccc(/C=C(\C#N)c2ccccn2)cc1	62.1*	81.1*	21.2*	39.8	10.9	74.2*	45.1*	29.3*	-43.0	.	HSP90 confirm=69.6*;luciferase ctr=60.5*
COc1cc(SC)ccc1C(=O)Nc1ccc2c(c1)OCCO2	68.0*	66.0*	12.3	59.2	-33.6	53.7*	5.5	-35.6	-156.3	65.2*
COc1cc(SC)ccc1C(=O)Nc1nccs1	67.0*	80.5*	15.8	52.1	30.8	58.1*	31.0	-4.2	-85.0	69.3*
O=C1c2ccccc2C(=O)C1c1ccc2ccccc2n1	83.7*	83.6*	0.1	62.6	-25.4	49.0*	8.1	41.6*	-27.0	80.3*
Cc1ccc(CSc2nc3ncccc3[nH]2)cc1	49.4	66.9*	13.5	60.6	-7.8	48.4*	9.2	-15.4	-34.3	47.9
O=C(COc1ccc(Cl)cc1Cl)Nc1ccc(Cl)cn1	59.4*	64.7*	8.0	48.2	-42.7	66.2*	33.2	-22.5	-94.5	59.4*
COc1ccc(S(=O)(=O)N(C)C[C@H]2OCc3cnnn3CCCC(=O)N([C@H](C)CO)C[C@@H]2C)cc1	.	-7.0	.	.	.	.	.	.	.	.
Oc1ccc(-c2nnc(-c3ccc(O)cc3)nn2)cc1	53.1*	63.9*	4.1	59.8	5.2	51.2*	61.8*	11.2	5.4	53.9*
COc1ccc(-c2[nH]c(-c3ccc(C)cc3)nc2SCC(=O)Nc2nccs2)cc1	-1.8	16.7	0.9	104.3	4.6	-2.9	.	.	.	.
Cc1ccnc(NC(=O)COc2ccccc2[N+](=O)[O-])c1	43.9	52.1*	0.8	63.7	-12.4	47.6*	17.2	-30.1	-100.7	52.5*
SMILES	PPC-1+TRAIL kill	C8 TRAIL sens	HSP90 inh	STAT3 activator	STAT1 blocker	STAT3 inh-1	STAT3 inh-2	NFkB inh 2	STAT1 inh 2	PPC1 cytotox	others
c1csc(-c2nnc(-c3ccc(N4CCOCC4)cc3)o2)c1	46.0	50.9*	4.6	55.9	-15.6	58.9*	16.6	-25.9	-108.6	47.3
O=C1C(c2ccnc3ccccc23)=C(O)c2ccccc21	83.8*	89.1*	9.8	62.6	7.0	47.5*	8.7	38.0*	-30.0	85.6*
CCOc1ccc(C(=O)Nc2cccc(C)n2)cc1	51.0*	57.3*	8.5	55.6	-12.5	57.0*	17.5	-12.1	-71.3	52.4*
COc1ccccc1C(=O)NNC(=O)c1ccc(O)cc1	.	6.6	.	.	.	.	.	.	.	.
Cc1ccc(NC(=O)N2CCc3ccccc32)cc1	66.8*	62.6*	16.0	55.8	11.2	55.7*	19.0	-2.9	-93.0	64.6*
O=C1c2ccccc2-c2nnc(-c3ccc(F)cc3)cc21	78.3*	83.4*	-1.8	54.8	-14.9	55.8*	46.8*	18.7*	-13.5	79.2*
Cc1cc(C(=O)N2CCN(c3ccc(C(F)(F)F)cn3)CC2)c(C)o1	11.5	21.3	-1.2	.	.	.	.	.	.	.
Cc1csc(NC(=O)c2cc3c(s2)CCC3)n1	51.1*	83.5*	2.7	45.6	-19.5	69.9*	38.3	-26.9	-106.7	46.6
CC(=O)c1nn(-c2cccc(Br)c2)cc1C(=O)c1ccccc1	2.1	-2.2	-7.0	100.3	-3.4	3.1	.	.	.	3.8
COc1ccc(C(=O)/C=C/Nc2cccc(O)c2)cc1	81.8*	61.7*	-1.5	22.5	3.5	93.1*	80.4*	15.8*	14.1	82.6*
Cc1csc(NC(=O)C2COc3ccccc3O2)n1 (stereo not given)	1.7	12.5	46.0*	52.7	-56.6	57.1*	35.8	-21.4	-96.3	.	HSP90 confirm=62.6*;luciferase ctr=56.0*
Cc1cc(C)nc(NS(=O)(=O)c2ccc(Br)s2)c1	24.1	-6.5	1.7	103.5	8.8	1.1	.	.	.	.
Cc1ccccc1N=Nc1c(O)[nH]c2ccccc12	.	-8.0	.	.	.	.	.	.	.	.
Cc1cc(=O)[nH]c(SCC(=O)N2CCCCCC2)n1	13.8	4.0	-2.1	101.7	-1.5	4.4	.	.	.	13.1
